Data published in the RNAGym collection of RNA variant scans (doi:10.1101/gad.245936.114).
This sample holds only a part of the variants without activity.

B1: tRNA (parent)
chain: CUCUCGGUAGCCAAGUUGGUUUAAGGCGCAAGACUUUAAUUUAUCACUACGAAAUCUUGAGAUCGGGCGUUCGACUCGCCCCCGGGAGAUUUUUUCCUCGAGCAA

Variants of: B1
Assay: nonsense suppression (GFP-seq) (ratio to wild type); higher = more function; SUP4oc tRNA, yeast GFP reporter sort-seq
Outline: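 Nonsense suppression (GFPSEQ) is the median GFP/RFP ratio of each sorting bin, weighted by the variant's estimated share of cells in that bin and expressed relative to the unmutated parent tRNA. Yeast strains carried genome-integrated variants of an ochre-suppressor tRNA from a library with ~3% random mutations, plus a galactose-driven GFP ochre reporter and RFP, and were grown in raffinose/galactose medium containing 80 mg/L adenine. Cells were sorted into GFP/RFP bins, each bin was Illumina-sequenced (phred ≥30), and variants were kept only with ≥100 reads and ≥30 cells.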

Variant | nonsense suppression
CUCUCGGUAGCCACGUUGGUUUAAGGCGCAAGACUUUAAUUUAUCACUACGAAAUCUUGAGAUCAGGCGUUCGACUCGCCCCCGGGAGAUUUUUUCCUCGAGCAA [A14C G65A] | ≤ 0.026
CUCUAGGUAGCCAAAUUGGUUUAAGGCGCAAGGCUUUAAUUUAUCACUACGAAAUCUUGAGAUCGGGCGUUCGACUCGCCCCCGGGAGAUUUUUUCCUCGAGCAA [C5A G15A A33G] | ≤ 0.026
CUCUCGGUAGCCAAGUUGGUUUAAGGCGCAAGGCUUUAAUUUAUCACUACGAAAUCUUGAGAUCGGGCGUUCGAAUCGCCCCCGGGAGAUUUUUUCCUCGAGCAA [A33G C75A] | 0.235
CUCUCGGUAGCCAAGCUGGUUUAAGGCGCAAGACUUUAAUUUAUCACUACGAAAUCUUGAGAUCGGGCGUUCGACUCGCCCACGAGAGAUUUUUUCCUCGAGCAA [U16C C82A G85A] | ≤ 0.026
CUCUCGGUGGCCAAGUUGGUUUAAGGCGCAAGACUUUAAUUUAUCACUACGAAAUCUUGAGAUCGGGCGUUCGAUUCGCCCCCGGGAGAUUUUUUCCUCGAGCAA [A9G C75U] | 1.17
CUCGCGGUAGCCAAGUUGGUUGAAGGCGCAAGACUUUAAUUUAUCACUACGAAAUCUUGAGAUCGGGCGUUCGACUCGCCCCCGGGAGAUUUUUUCCUCGAGCAA [U4G U22G] | 0.492
UUCUCGAUAGCCAAGUUGGUUUAAGGCGCAAGACUUUAAUUUAUCACUACGAAAUCUUGAGAUCGGGCGUUCGACUCGCCCCCGGGAGAUUUUUUCCUCGAGCAA [C1U G7A] | ≤ 0.026
CUCUCGGUAGCCAAGUCGGUUUAAGGCGCUAGACUUUAAUUUAUCACUACGAAAUCUUGAGAUCGGGCGUUCGACUCGCCCCCGGGAGAUUUUUUCCUCGAGCAA [U17C A30U] | 0.16
CUCUCGGUAGCCAAGAUGGUUUAAGGCGCAAGACUUUAAUUUAUCACUACGAAAUCUUGAGAUCGGGCGUUCGACUCGCCCCCGGGAGAUUUUUUCCUCGAGCAA [U16A] | 1
CUCUCGGUAGCCAAGUUGGUUUCAAGCGCAAGACUUUAAUUUAUCACUACGAAAUCUUGAGAUCGGGCGUUCGACUCGCCCCCGGGAGAUUUUUUCCUCGAGCAA [A23C G25A] | ≤ 0.026
CUCUCAGUAGCCAAGUUGGUUUAUGGCGCAAGACUUUAAUUUAUCACUACGAAAUCUUGAGAUCGGGCGUUCGACUCGCCCCCGGGAGAUUUUUUCCUCGAGCAA [G6A A24U] | 0.0308
CUCUCGGUAGCCAAGUUGGUCUAAGGCGCGGGACUUUAAUUUAUCACUACGAAAUCUUGAGACCGGGCGUUCGACUCGCCCCCGGGAGAUUUUUUCCUCGAGCAA [U21C A30G A31G U63C] | ≤ 0.026
CUCUCGGUAGCCAAGAUGGUUUAAGGCGCAAGACUUUAAUUUAUCACUACGAAAUCUUGAGAUCGGGCGUUCAACUCGCCCCCGGGAGAUUUUUUCCUCGAGCAA [U16A G73A] | 0.63
CUCUCGGUAGCCAAGUUGGUUUAAGGCGCAAGACUUUAAUUUAUCACUACGAAAUCUUGAGAUCGGGCGUUCGACUCGCCCUCGGGAGAUUUUUUCCUCGAGCAA [C82U] | 1.05
CUCUCGGUAGCCAAGUUGGUUUAAGGGGCAAGACUUUAAUUUAUCACUACGAAAUCUUGAGAUCGGGCGUUCGACUGGCCCCCGGGAGAUUUUUUCCUCGAGCAA [C27G C77G] | ≤ 0.026
CUCUCGGUAGCCAAGUAGGUUUAAGGCUCACGACUUUAAUUUAUCACUACGAAAUCUUGAGAUCGGGCGUUCGACUCGCGCCCCGAAGAUUUUUUCCUCGAGCAA [U17A G28U A31C C80G G84C G86A] | ≤ 0.026
CUCUCGGUAGCCAAGUUGGGUUAAGGCGCAAGUCUUUAAUUUAUCACUACGAAAUCUUGAGAUCGGGCGUUCGACUCGCCCCCGGGAGAUUUUUUCCUCGAGCAA [U20G A33U] | 0.0902
CUCGCGGUAGCCAAGUUGGUUUAAGGCGCAAGACUUUAAUUUAUCACUACGAAAUCUUGAGAUCGGGCGUUCGGCUCGCCCCCGGGAGAUUUUUUCCUCGAGCAA [U4G A74G] | 0.0287
CACUCGGUAGCCAAGUUGGUUUAAGGCGCUAGACUUUAAUUUAUCACUACGAAAUCUUGAGAUCGGGCGUUCGACUCGCCCCCGGGAGAUUUUUUCCUCGAGCAA [U2A A30U] | 0.031
CUCUCGUUAGCCAAGUUGGUUUAAGGCGCAAGACUUUAAUUUAUCACUACGAAAUCUUGAGAUCGGGCGUUCGACUCGCCCCCGUGAGAUUUUUUCCUCGAGCAA [G7U G85U] | ≤ 0.026
CUCUCGGUAGCCAAGUUGGUUUAAGGCGCAAGACUUUAAUUUAUCACUACGAAAUCUUGACAUCGGGCGUUCGACUCGCCCCCUGGAGAUUUUUUCCUCGAGCAA [G61C G84U] | 0.199
CUCUCGGUAGCCAACUUGGUUCAAGGCCCAAGACUUUAAUUUAUCACUACGAAAUCUUGAGAUCGGGCGUUCGACUCGCCCCCGGGAGAUUUUUUCCUCGAGCAA [G15C U22C G28C] | ≤ 0.026
CUCCCGGUAGCCAAGUUGGUUUAAGGCGCAAGACAUUAAUUUAUCACUACGAAAUCUUGAGAUCGGGCGUUCGACUCGCCCCAGGGAGAUUUUUUCCUCGAGCAA [U4C U35A C83A] | ≤ 0.026
CUCUCGGUAGCCAAGUUGGUUUACGGCGCAAGACUUUAAUUUAUCACUACGAAAUCUUGAGAUCGGUCGUUCGACUCGCCCCCGGGAGAUUUUUUCCUCGAGCAA [A24C G67U] | 0.0289
CACUCGGUAGCCAAGUUGGUUUAAGGCGCAAGACUUUAAUUUAUCACUACGAAAUCUUGAGAUCGGGUGUUCGACUCGCCCCCGGGAGAUUUUUUCCUCGAGCAA [U2A C68U] | 0.18
CUCUCGGUAGCCAAGUUGGUUUGAGGCGCAAGACUUUAAUUUAUCACUACGAAAUAUUGAGAUGGGGCGUUCGCCUCGCCCCCGGGAGAUUUUUUCCUCGAGCAA [A23G C56A C64G A74C] | ≤ 0.026
CUCUCGGUAGCUAAGUUGGCUUAAGGCGCAAGACUUUAAUUUAUCACUACGAAAUCUUGAGAUCGGGCGUUCGACUCGCCCCCGGGAGAUUUUUUCCUCGAGCAA [C12U U20C] | 0.177

Variant | nonsense suppression
CUCUCGGUAGCCAAGUUGGAUUAAGGCGCAAGACUUUAAUUUAUCACUACGAAAUCUUGAGAUCGGGCGUUCGUCUCGCCCCCGGGAGAUUUUUUCCUCGAGCAA [U20A A74U] | 0.0745
CUCUCGGUAGCCCAGUUGGUUUAAGGCGCAAGACUUUAAUUUAUCACUACGAAAUCUUGAGAUCGGGCGUUCGACUCGCUCCCGGGAGAUUUUUUCCUCGAGCAA [A13C C80U] | 0.179
CUCUCGGUAGCCAAGUUGGUUUAAGGCGCAAGACUUUAAUUUAUCACUACGAAAUCUUGAGAUCGGGCGUUCGACUCGCCCCCGGUUGAUUUUUUCCUCGAGCAA [G86U A87U] | ≤ 0.026
CUCCCGGUAGCCCAGUUGGUUUAUGGCGCAAGACUUUAAUUUAUCACUACGAAAUCUUGAGAUCGGGCGUUCGACUCGCCCCCGGGAGAUUUUUUCCUCGAGCAA [U4C A13C A24U] | 0.488
CUCUCGGUAGCCAAUUUGGUUUGAGGCGCAAGACUUUAAUUUAUCACUACGAAAUCUUGAGAUCCGGCGUUCGACUCGCCCCCGGGAGAUUUUUUCCUCGAGCAA [G15U A23G G65C] | ≤ 0.026
CUCCCGGUAGCCAAGUUGGUUUAACGCGCAAGACUUUAAUUUAUCACUACGAAAUCUUGAGAUCGGGCGUUCGACUCGCCCCCGGGAGAUUUUUUCCUCGAGCAA [U4C G25C] | 0.723
CUCUCGGUAGCCAAGUUGGUUUAACGCGCACGACUUUAAUUUAUCACUACGAAAUCUUGAGAUCGGGCGUUCAACUCGCCCCCGGGAGAUUUUUUCCUCGAGCAA [G25C A31C G73A] | ≤ 0.026
CUCUCGGUAGCCAAGUUGGUUUAAGGCGCUAGACUUUAAUUUAUCACUACGAAAUCUUGAGAUCGGACGUUCUGCUCGCCACCGGGAGAUUUUUUCCUCGAGCAA [A30U G67A G73U A74G C81A] | ≤ 0.026
CUCGCGGUAGCCAAGUUGGUUUAAGGCGCAAAGCUUUAAUUUAUCACUACGAAAUCUUGAGAUCGGGCGUUCGACUCGCCCCCGGGAGAUUUUUUCCUCGAGCAA [U4G G32A A33G] | ≤ 0.026
CUCUCGGUAGCCAAGUUGCUUUAAGGCGCAAGAUUUUAAUUUAUCACUACGAAAUCUUGAGAUCGGGCGUCCGACUCGCCCGCGGGAGAUUUUUUCCUCGAGCAA [G19C C34U U71C C82G] | ≤ 0.026
CUCUCGGUAGCCAAUUUGGUUUAAGGCGCAAGACUUUAAUUUAUCACUACGAAAUCUUGAGAUCGGGCGAUCGACUCGCCCCCGUGAGAUUUUUUCCUCGAGCAA [G15U U70A G85U] | ≤ 0.026
CUCUCGGUAGCCCAGUUGGUUUAAGGCGCAAGACUUUAAUUUAUCACUACGAAAUCUUGAGAUCGGGCGUUCUACUCGCCCCCGGGAGAUUUUUUCCUCGAGCAA [A13C G73U] | 0.0412
CUCGCUGUAGCCAAGUUGGUCUAAGGCGCAAGACUUUAAUUUAUCACUACGAAACCUUGAGAUCGGGCGUUCGACUCGGCCCCGGGAGAUUUUUUCCUCGAGCAA [U4G G6U U21C U55C C79G] | ≤ 0.026
CUAUCGGUAGCCAAGUUGGUUUAAGGCACAAGACUUUAAUUUAUCACUACGAAAUCUUGAGAUCGGGCGUUCAGCUCGCCCCCGGGAGAUUUUUUCCUCGAGCAA [C3A G28A G73A A74G] | ≤ 0.026
CUCACGGUAGCCAUGUUGGUUUAAGGCGCAAGACUUUAAUUUAUCACUACGAAAUCUUGAGAUCGGGCGUUCGACUCGCCCCCGGGAGAUUUUUUCCUCGAGCAA [U4A A14U] | 0.0276
CUCACGGUAGCCAGGUUGGUUUAAGGCGCAAGACUUUAAUUUAUCACUACGAAAUCUUGAGAUCGGGCGUUCGACUCGCCCCCGGGAGAUUUUUUCCUCGAGCAA [U4A A14G] | 0.0942
CUCUCGGUGGCCGAGUUGGUUUAAGGCGCAAGACUUUAAUUUAUCACUACGAAAUCUUGAGAUCGGGCGUUCGACUCGCCCCCGGGAGAUUUUUUCCUCGAGCAA [A9G A13G] | 0.205
CUCUCGGUUGCCAAGUUGGUUUAAGGCGCAAGACUUUAAUUUAUCACUACGAAAUCUUGAGAUCGAGCGUUCGACUCGCCCCCGGGAGAUUUUUUCCUCGAGCAA [A9U G66A] | 0.0305
CUCUCGGUAGCUAAGUUUGUUUAAGGCGCCAGACUUUAAUUUAUCACUACGAAAUCUUGAGAUCGGGCGUUCGACUCGCCCCCAGGAGCUUUUUUCCUCGAGCAA [C12U G18U A30C G84A A89C] | ≤ 0.026
CUCUCGGUAGCCAAGUUGGUUUAAGGCGCAAGUCUUUAAUUUAUCACUACGAAACCUUGAGAACGGGCGCUCGACUCGCCCCCGGGAGAUUUUUUCCUCGAGCAA [A33U U55C U63A U70C] | ≤ 0.026
CUCUCGGUAGCCAAGUUUGUUUAAGGCGCAAGACUUUAAUUUAUCACUACGAAAUCUUGAGAUCGGGCGUUCGACCCGCCCCCGGUAGAUUUUUUCCUCGAGCAA [G18U U76C G86U] | ≤ 0.026
CUCUCGGUAGCCAAGAUGGUUUAAGGCGCAAGACUUUAAUUUAUCACUACGAAAUCUUGAGAUCGGGCGUGCGAGUCGCCCCCGGGAGAUUUUUUCCUCGAGCAA [U16A U71G C75G] | ≤ 0.026
CACUCGGUAGCAAAGUUGGUUUAAGGCGCAAGACUUUAAUUUAUCACUACGAAAUCUUGAGAUCGGGCGUUCGACUCGCCCCCGGGAGAUUUUUUCCUCGAGCAA [U2A C12A] | ≤ 0.026
CUCUCGCUAGCCAAGUUGGUUUAAGGCGGAAGACUUUAAUUUAUCACUACGAAAUCUUGAGAUCGGGCGUUCGACUCGCCCCCGGGAGAUUUUUUCCUCGAGCAA [G7C C29G] | ≤ 0.026
CUCUCGGUAGCCAAGUUGGUUUAAGGCGCAAGACUUUAAUUUAUCACUACGAAACCUUGAGAUCGGGCGUUCGACUCGCCCCCUGGAGAUUUUUUCCUCGAGCAA [U55C G84U] | 0.0453
CUCUCGGUAGCCAAGUUGGUUUAAGGCGCAAGACUUUAAUUUAUCACUACGAAAUCUUGAGAUCGGGCGUUCGACACGGCCCCGGGAGAUUUUUUCCUCGAGCAA [U76A C79G] | ≤ 0.026
CUCUCGGUAGCCAAGUUGUUUUAAGGCGCAAGACUUUAAUUUAUCACUACGAAUUCUUGAGAUCGGGCGUUGGACUCGCCCCCGGGAGAUUUUUUCCUCGAGCAA [G19U A54U C72G] | ≤ 0.026
